Shown are actives, neighbours in structure and some others; about 4.7% of the full set was active somewhere.
m5-HT2A agonist – activates the mouse 5-HT2A serotonin receptor; P35363; CHO-K1 mHTR2A beta-arrestin complementation, luminescence; percent of 30 µM serotonin response; activation, % at 7.6 µM; actives 0.66% (n = 360,000);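 active means activation above a run cutoff, the mean activation of all tested compounds plus 3 SD, cut at about 14% in these data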;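 further: 0% = plate median of compound wells and 100% = 30 µM serotonin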
Target sequence (P35363 whole entry, looked up): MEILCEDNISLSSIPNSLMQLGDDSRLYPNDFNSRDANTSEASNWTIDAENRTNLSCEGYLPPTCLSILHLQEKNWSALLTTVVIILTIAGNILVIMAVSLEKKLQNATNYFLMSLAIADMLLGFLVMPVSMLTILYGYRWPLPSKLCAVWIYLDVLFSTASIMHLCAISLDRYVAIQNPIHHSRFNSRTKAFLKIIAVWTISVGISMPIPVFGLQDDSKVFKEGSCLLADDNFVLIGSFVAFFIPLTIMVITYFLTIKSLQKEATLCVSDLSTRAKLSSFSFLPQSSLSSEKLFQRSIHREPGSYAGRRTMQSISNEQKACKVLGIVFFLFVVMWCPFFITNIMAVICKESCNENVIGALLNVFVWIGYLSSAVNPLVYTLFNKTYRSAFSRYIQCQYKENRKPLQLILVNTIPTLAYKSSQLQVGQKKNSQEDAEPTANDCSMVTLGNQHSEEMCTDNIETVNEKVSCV
GAA850 FXN act – activators of GAA850 frataxin (FXN) promoter | HEK293 lucGAA850 FXN promoter luciferase reporter, 24 h; percent of 10 µM SAHA response | AID 540364 | actives 0.56% (n = 360,000) | activation, % at 6 µM;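 active means activation above the average of all compounds screened plus 3 SD, cutoff fixed separately per campaign, cut at about 7.5% in these data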;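 further: 0% = DMSO wells and 100% = 10 µM SAHA wells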
MC4R antag cAMP – blocks human MC4R cAMP signaling; P32245; MC4R-expressing cells, MTII-stimulated cAMP, LANCE TR-FRET; inhibition, % at 6.5 µM; actives 0.48% (n = 360,000); AID 540295;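 active means inhibition above its plate's cutoff, the mean of tested wells on that plate plus 3 SD, cut at about 29% in these data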;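 further: 0% = Melanotan II alone and 100% = Melanotan II plus saturating MCL0020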
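Material: human MC4R-expressing U2OS cells. Probe or stimulus: Melanotan II challenge. Dosing: 6.5 µM single dose. Times: 30-min compound, 1-h challenge, 1-h detection, room temperature. Technique: TR-FRET with Eu-cAMP and labeled anti-cAMP, 671 nm. Replication: singlicate.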
AHR act – activates the human aryl hydrocarbon receptor; P35869; AHR-responsive luciferase reporter cells, luminescence; activation, % at 5 µM; actives 2.5% (n = 320,000); in the data active means activation above about 47%;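 further: 0% = vehicle wells and 100% = reference agonist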
MC4R ag barr – agonists of human melanocortin 4 receptor (MC4R) beta-arrestin; U2OS MC4R beta-arrestin complementation, luminescence; percent of melanotan II response, DMSO zero; activation, % at 8.9 µM; P32245; actives 0.98% (n = 360,000); AID 540308;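 active means activation above a per-plate cutoff, the mean activation of sample wells on that plate plus 3 SD, cut at about 8% in these data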
MC4R barr ag – human MC4R beta-arrestin agonism confirmation; activation, % at 8.9 µM; actives 31% (n = 2,400); shares compounds with MC4R ag barr; U2OS MC4R beta-arrestin recruitment, luminescence; scaled DMSO 0%, Melanotan II 100%;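 active means mean activation across replicates above the hit cutoff set in the earlier primary screen, cut at about 8% in these data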
MOR DOR agonist – activates mu-delta opioid heterodimer, MC4R agonist counter-screen; U2OS PathHunter beta-arrestin, beta-gal luminescence; percent of deltorphin B response, DMSO zero; actives 5.8% (n = 2,400); shares compounds with MC4R ag barr; activation, % at 9.2 µM;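 active means mean activation across replicates exceeds the hit threshold derived in the earlier primary screen, cut at about 18% in these data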;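 further: 100% = deltorphin B at 0.9 µM final and 0% = DMSO alone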
An asterisk follows results filed as active; . = not tested or not shown.

SMILES	m5-HT2A agonist	GAA850 FXN act	MC4R antag cAMP	AHR act	MC4R ag barr	MC4R barr ag	MOR DOR agonist
CCOc1ccc(NC(=S)NC(=O)/C=C/c2ccc(OC)c(OC)c2)c([N+](=O)[O-])c1	1	1	-2	4	17*	12*	9
CCCc1cc(=O)oc2cc(C)cc(OCC(=O)NCc3ccccn3)c12	8	0	7	17	-2	.	.
COc1ccc(-c2cnc3c(NC=O)cc(-c4cc(OC)c(OC)c(OC)c4)cn23)cc1OC	13	-1	-40	.	30*	13*	4
Cc1ccc(NC(=O)c2ccc(OC(=O)CCN3C(=O)c4ccccc4C3=O)cc2)cc1	-1	5	6	9	12*	2	3
CCOc1ccc(NC(=O)/C=C/c2ccc(OC)cc2)c([N+](=O)[O-])c1	1	-2	-3	-3	-1	.	.
COC(=O)/C(=N\Nc1ccc(Cl)cc1)Sc1nnc(-c2ccc(OC)cc2)n1C	1	0	-5	1	1	.	.
Cc1cc(CCNC=O)c(C)c2c1oc1ccccc12	-5	6	-18	.	-1	.	.
O=C(NCc1ccc(F)cc1F)[C@@H]1CCCN1C(=O)[C@@H]1CCCN1C(=O)c1ccc(Cl)cc1	9	.	.	.	.	.	.
O=S(=O)(Nc1cc2nc3ccccc3nc2n1Cc1ccccc1)c1ccc(Cl)cc1	-1	-2	-9	4	15*	10*	10
O=C(Nc1nccs1)c1ccc(COc2c(F)c(F)cc(F)c2F)cc1	-3	-2	15	10	11*	6	5
CCOc1ccc(-c2nnc(-c3ccc(OC)cc3)o2)cc1	-3	0	4	10	31*	1	5
O=C1/C(=C/c2cccc([N+](=O)[O-])c2)CSc2ccc(Cl)cc21	-1	3	5	-1	11*	-1	2
O=C(Nc1cc(C2CC2)nn1-c1ccccc1)c1ccc(F)cc1	-2	3	6	3	-1	.	.
CC(C)NC(=O)c1sc(=S)n2c1[nH]c(=O)c1ccc(C(=O)NCCc3ccc(Cl)cc3)cc12	-4	2	0	0	1	.	.
COc1ccc2nc(C)cc(SCC(=O)N/N=C/c3cccc4ccccc34)c2c1	-2	-4	7	13	19*	7	5
Cc1ccc(S(=O)(=O)N2CCCCC2)cc1NC(=O)c1ccc(=O)[nH]c1	-2	3	-6	.	-2	.	.
CCN1CCN(c2cc(-c3ccccc3)nc3cc(-c4cccc(F)c4)nn23)CC1	8	-2	14	6	12*	2	14
CSc1ccc(/C=C(/Sc2nnc(-c3ccccc3)o2)C(=O)O)cc1	2	-1	15	4	22*	1	4
O=C(c1ccc2c(=O)n3c(nc2c1)CCC3)N1CCN(S(=O)(=O)c2ccccc2Br)CC1	-7	0	6	.	-2	.	.
Cc1ccc2sc(N(CCCN(C)C)C(=O)c3ccc(Br)s3)nc2c1C	-9	-1	-2	-4	22*	19*	11
Cc1cc(C)nc(NC2=NCC(=O)N2c2ccccc2)n1	1	0	-3	38	-1	.	.
Cc1cc(C)c2nc(Nc3nc(-c4ccccc4)cc(=O)[nH]3)nc(C)c2c1	1	2	-7	6	27*	17*	3
CCN(CC)CC(C)(C)C(=O)/C=C/c1ccc(/C=C/C(=O)C(C)(C)CN(CC)CC)cc1	0	-16	-10	.	-1	.	.
COc1ccc(-n2c(C)cc(C(=O)COC(=O)c3ccc(O)cc3O)c2C)cc1	10	0	9	2	11*	3	11
CCOC(=O)c1cccc(NC(=O)CSc2nnc(COc3ccccc3C)o2)c1	4	-2	-12	-1	11*	3	9
SMILES	m5-HT2A agonist	GAA850 FXN act	MC4R antag cAMP	AHR act	MC4R ag barr	MC4R barr ag	MOR DOR agonist
COC(=O)CCCC1=CC2=C(c3ccccc3)C(=O)C(C)(OC(=O)C3CCCC3)C(=O)C2=CN1CCN1CCOCC1 (stereo not drawn)	-4	-2	-1	-2	-1	.	.
O=C(Nc1ccc(OC(F)(F)C(F)F)c(NC(=O)c2ccc(F)cc2)c1)c1ccc(F)cc1	3	2	6	5	12*	1	4
COc1ccc(Cn2cc(CN3CC(N(C)C)CS3(=O)=O)nn2)cc1 (stereo not drawn)	-1	.	.	.	.	.	.
OC[C@@H]1CN(Cc2ccc3c(c2)OCO3)C[C@H](n2cnc3c(NCc4ccncc4)ncnc32)O1	0	0	7	.	0	.	.
Cc1cc(C)c(Cn2c(=O)n(CCCC(=O)NCc3ccco3)c(=O)c3sccc32)c(C)c1	2	-2	0	7	33*	-1	7
COc1cc(OC)c(NC(=O)c2c(-c3ccccc3)noc2C)cc1Cl	-3	-1	8	-3	25*	6	6
CCOc1ccc(/C=N/Nc2ccccn2)cc1	-2	3	-6	1	-2	.	.
Fc1ccc(Cn2c(-c3cscn3)nc3ccccc32)c(Cl)c1	-2	1	4	0	9.7*	3	8
COc1ccc(C2CC(c3ccccc3)=NN2C(=O)c2cccs2)cc1 (stereo not drawn)	-1	1	2	-4	5	.	.
CN(C)CCNC(=O)c1cccc(-c2cnc3c(NC=O)cc(/C=C/c4ccccc4)cn23)c1	-13	2	-5	.	17*	7	3
CCCNC(=O)C1CC(=O)N(c2ccc(OCC)cc2)C1 (stereo not drawn)	4	3	-3	4	-2	.	.
Nc1nonc1-n1nnc(C(=O)N/N=C/c2ccc(OCc3ccccc3)cc2)c1CNc1ccccc1	0	0	8	1	25*	5	3
CC(=O)Oc1ccc(C(=O)Nc2cc(NC(=O)c3ccc(OC(C)=O)cc3)cc(C(=O)NC(C)(C)C)c2)cc1	-4	1	24	0	2	.	.
CCOC(=O)C1CCN(CC(=O)Nc2cc(S(=O)(=O)N3CCCCC3)ccc2Cl)CC1	-2	1	3	.	-3	.	.
Cc1ccc(C(=O)N/C(=C\c2ccc(-c3ccc(Br)cc3)o2)C(=O)NCCCN(C)C)cc1	-2	2	12	-2	11*	9.1*	10
CC(=O)Nc1cc(-c2cccc(C(=O)NCCN(C)C)c2)cn2c(-c3cccc(C(F)(F)F)c3)cnc12	-3	-3	0	.	42*	23*	8
Cc1cc(C)c(C#N)c(SCC(=O)Nc2nnc(-c3ccccc3)s2)n1	0	-2	0	43	16*	2	4
Cc1cc(CSc2ccccc2)ccc1NC(=O)c1ccc(Br)cc1	3	2	-4	7	9.9*	12*	7
O=S(=O)(N(Cc1ccccc1)[C@@H](CO)Cc1ccccc1)N(Cc1ccccc1)[C@@H](CO)Cc1ccccc1	-3	1	13	1	13*	5	5
O=c1[nH]c(/C=C/c2cccc3ccccc23)nc2ccccc12	4	6	1	56*	16*	2	2

Source: PubChem (The Scripps Research Institute Molecular Screening Center)
